Experimental data from ChEMBL document CHEMBL3784997 (J Med Chem, 2016).

Tests used:
[1] = molecular target: T1, Adenosine receptor A1 (Homo sapiens) (UniProt P30542); test: Displacement of [3H]DPCPX from human Adenosine A1 receptor expressed in CHO cells at 1 uM after 60 mins; type: cell-based
T1 sequence (whole entry): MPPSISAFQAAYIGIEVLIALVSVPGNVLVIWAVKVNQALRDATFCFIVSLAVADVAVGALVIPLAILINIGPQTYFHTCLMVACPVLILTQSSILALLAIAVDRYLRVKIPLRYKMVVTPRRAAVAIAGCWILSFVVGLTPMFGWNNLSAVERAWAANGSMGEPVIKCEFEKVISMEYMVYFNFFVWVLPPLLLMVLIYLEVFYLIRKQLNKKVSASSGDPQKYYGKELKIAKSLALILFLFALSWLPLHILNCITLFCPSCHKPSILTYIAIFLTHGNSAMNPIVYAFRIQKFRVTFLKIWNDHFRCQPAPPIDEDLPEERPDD
How it was run: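 Competition binding on membranes from CHO cells expressing human A1, labelled with 2 nM [3H]DPCPX. Non-specific binding was defined with 10 µM R-PIA, and incubation was at 25 °C for 60 min. The value is percent inhibition of specific binding at 1 µM test compound (n = 2, average).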

[2] = molecular target: Adenosine receptor A2a (Homo sapiens) (UniProt P29274); test: Displacement of [3H]ZM241385 from human Adenosine A2A receptor expressed in HeLa cells at 1 uM after 30 mins; type: cell-based
How it was run: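 Membranes from HeLa cells expressing human A2A were labelled with 3 nM [3H]ZM241385, with non-specific binding defined by 50 µM NECA, and incubated at 25 °C for 30 min. The value is percent displacement of specific binding at 1 µM test compound (n = 2).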

Adenosine receptor A2b [3] = molecular target: T2, Adenosine receptor A2b (Homo sapiens, UniProt P29275); test: Displacement of [3H]DPCPX from human Adenosine A2B receptor expressed in HEK293 cells after 30 mins; type: cell-based
T2 sequence (P29275 whole entry): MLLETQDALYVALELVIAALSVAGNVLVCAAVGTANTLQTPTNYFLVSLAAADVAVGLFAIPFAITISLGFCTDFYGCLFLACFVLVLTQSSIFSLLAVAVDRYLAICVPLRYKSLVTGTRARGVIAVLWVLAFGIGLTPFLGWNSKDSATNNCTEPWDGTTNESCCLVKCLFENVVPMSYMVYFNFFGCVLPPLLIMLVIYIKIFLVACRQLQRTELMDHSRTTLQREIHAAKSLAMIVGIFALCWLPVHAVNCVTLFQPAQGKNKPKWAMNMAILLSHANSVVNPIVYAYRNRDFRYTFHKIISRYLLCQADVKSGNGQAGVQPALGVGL

[4] = molecular target: T3, Adenosine receptor A3 (Homo sapiens) (UniProt P0DMS8); test: Displacement of [3H]NECA from human Adenosine A3 receptor expressed in HeLa cells at 1 uM after 180 mins
T3 sequence (whole entry): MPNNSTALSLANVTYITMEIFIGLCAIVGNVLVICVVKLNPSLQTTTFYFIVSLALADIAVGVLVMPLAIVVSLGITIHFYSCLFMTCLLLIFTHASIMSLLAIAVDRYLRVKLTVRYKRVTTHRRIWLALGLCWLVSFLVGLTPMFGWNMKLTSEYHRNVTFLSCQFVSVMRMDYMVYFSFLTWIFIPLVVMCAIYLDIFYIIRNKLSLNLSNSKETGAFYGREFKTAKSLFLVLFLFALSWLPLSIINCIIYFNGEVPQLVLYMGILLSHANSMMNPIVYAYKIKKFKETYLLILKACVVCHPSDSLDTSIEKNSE

Adenosine receptor A2b [5] = molecular target: T2, Adenosine receptor A2b; test: Displacement of [3H]OSIP339391 from human recombinant Adenosine A2B receptor expressed in HEK293 cells after 60 mins; type: cell-based
[6] = molecular target: T4, Adenosine receptor A2b (Homo sapiens) (UniProt P29275); test: Displacement of [3H]DPCPX from human Adenosine A2B receptor expressed in HEK293 cells at 1 uM after 30 mins; type: cell-based
T4 sequence (whole entry): T2 sequence (P29275 whole entry)
How it was run: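 Membranes from HEK-293 cells expressing human A2B were labelled with 35 nM [3H]DPCPX, with non-specific binding defined by 400 µM NECA, and incubated at 25 °C for 30 min.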

Adenosine receptor A3 = molecular target: T5, Adenosine receptor A3 (Homo sapiens, UniProt P0DMS8); test: Displacement of [3H]NECA from human Adenosine A3 receptor expressed in HeLa cells after 180 mins
T5 sequence (P0DMS8 whole entry): T3 sequence (whole entry)

[7] = molecular target: T4, Adenosine receptor A2b (Homo sapiens); test: Antagonist activity at human Adenosine A2B receptor expressed in HEK293 cells assessed as inhibition of NECA-induced cAMP production preincubated for 15 mins followed by NECA addition measured after 15 mins by enzyme immunoassay; type: functional, cell-based
How it was run: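 HEK293 cells seeded at 10000 cells/well and grown at 37 °C, 5% CO2 in EMEM F-12 with 10% FCS and 1% L-glutamine. After washing, cells were preincubated 15 min at 37 °C with compound and 30 µM rolipram in EMEM-F12/25 mM HEPES pH 7.4. NECA was then added for 15 min at 37 °C. cAMP was read by enzyme immunoassay after kit lysis; n = 3, each in duplicate.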

Sequence of Adenosine receptor A2a (Homo sapiens) (P29274 whole entry): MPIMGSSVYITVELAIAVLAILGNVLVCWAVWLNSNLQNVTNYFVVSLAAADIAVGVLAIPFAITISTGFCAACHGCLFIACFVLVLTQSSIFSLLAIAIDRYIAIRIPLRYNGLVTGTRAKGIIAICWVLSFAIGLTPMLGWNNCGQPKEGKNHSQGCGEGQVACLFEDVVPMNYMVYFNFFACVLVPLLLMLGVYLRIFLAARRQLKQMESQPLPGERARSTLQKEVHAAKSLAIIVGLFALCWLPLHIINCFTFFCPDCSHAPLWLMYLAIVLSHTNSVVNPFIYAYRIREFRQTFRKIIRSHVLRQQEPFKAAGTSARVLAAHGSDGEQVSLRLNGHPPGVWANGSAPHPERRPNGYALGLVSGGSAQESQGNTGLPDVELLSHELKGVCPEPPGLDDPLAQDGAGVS

| SMILES | Activity [1] [%] | Activity [2] [%] | Ki (Adenosine receptor A2b [3]) [nM] | Activity [4] [%] | Ki (Adenosine receptor A2b [5]) [nM] | Activity [6] [%] | Ki (Adenosine receptor A3) [nM] | Kb [7] [nM] |
| --- | --- | --- | --- | --- | --- | --- | --- | --- |
| CC1=C(C(=O)OC(C)C)C(c2cccs2)n2ccnc2N1 (racemic) | 3 | 3 | 728 | 5 |  |  |  |  |
| CC1=C(C(=O)OC(C)C)C(c2ccoc2)n2ccnc2N1 (racemic) | 1 | 4 | 277 | 10 |  |  |  |  |
| CC(=O)NCCNc1nc(-c2ccccc2)nc2nc(C(=O)N3CCN(CCCc4ccccc4)CC3)[nH]c12 |  |  |  |  | 0.5 |  |  |  |
| CC1=C(C(=O)OC(C)C)C(c2ccoc2)n2ncnc2N1 (racemic) | 2 | 2 | 350 | 20 |  |  |  |  |
| CCOC(=O)C1=C(C)Nc2ncnn2C1c1ccsc1 (racemic) | 3 | 21 | 699 | 2 |  |  |  |  |
| CCOC(=O)C1=C(C)Nc2nccn2C1c1cccs1 (racemic) | 2 | 2 |  |  |  | 8 | 4610 |  |
| CCOC(=O)C1=C(C)Nc2ncnn2C1c1ccoc1 (racemic) | 2 | 1 | 602 | 4 |  |  |  |  |
| CC1=C(C(=O)OC(C)C)C(c2ccco2)CC(=O)N1 (racemic) | 14 | 14 |  | 31 |  | 15 |  |  |
| CC1=C(C(=O)OC(C)C)C(c2ccsc2)n2ccnc2N1 (racemic) | 3 | 1 | 847 | 1 |  |  |  |  |
| CCN1CC2=C(C1=O)C(c1ccoc1)NC(=O)N2 (racemic) | 16 | 13 |  | 17 |  | 35 |  |  |
| CCN1CC2=C(C1=O)C(c1ccco1)NC(=O)N2 (racemic) | 7 | 7 |  | 20 |  | 17 |  |  |
| CC1=C(C(=O)OC(C)C)C(c2ccsc2)n2ncnc2N1 (racemic) | 3 | 2 | 817 | 5 |  |  |  |  |

Now from value to compound:

| Activity [1] [%] | Activity [2] [%] | Ki (Adenosine receptor A2b [3]) [nM] | Activity [4] [%] | Ki (Adenosine receptor A2b [5]) [nM] | Activity [6] [%] | Ki (Adenosine receptor A3) [nM] | Kb [7] [nM] | SMILES |
| --- | --- | --- | --- | --- | --- | --- | --- | --- |
| 2 | 5 | 108 | 6 |  |  |  |  | CCOC(=O)C1=C(C)Nc2nccn2C1c1ccco1 (racemic) |
| 8 | 16 | 485 | 1 |  |  |  |  | CCOC(=O)C1=C(C)Nc2nc3ccccc3n2C1c1cccs1 (racemic) |
| 1 | 17 | 371 | 3 |  |  |  |  | CC1=C(C(=O)OC(C)C)C(c2cccs2)n2c(nc3ccccc32)N1 (racemic) |
| 22 | 13 | 2540 | 24 |  |  |  |  | CCOC(=O)C1=C(C)NC(=O)CC1c1ccco1 (racemic) |
| 5 | 14 | 12 | 1 |  |  |  |  | CCOC(=O)C1=C(C)Nc2nc3ccccc3n2C1c1ccco1 (racemic) |
| 7 | 11 | 20.6 | 1 |  |  |  |  | CCOC(=O)C1=C(C)Nc2nc3ccccc3n2C1c1ccoc1 (racemic) |
| 11 | 3 | 29.3 | 21 |  |  |  |  | CC1=C(C(=O)OC(C)C)C(c2ccsc2)n2c(nc3ccccc32)N1 (racemic) |
| 3 | 10 | 29.7 | 2 |  |  |  |  | CCOC(=O)C1=C(C)Nc2nc3ccccc3n2C1c1ccsc1 (racemic) |
| 2 | 5 | 55.6 | 2 |  |  |  | 266 | CC1=C(C(=O)OC(C)C)C(c2ccco2)n2ncnc2N1 (racemic) |
| 20 | 25 |  | 2 |  |  |  | 27 | CC1=C(C(=O)OC(C)C)C(c2ccco2)n2c(nc3ccccc32)N1 (racemic) |
| 3 | 4 | 85.6 | 2 |  |  |  |  | CC1=C(C(=O)OC(C)C)C(c2ccco2)n2ccnc2N1 (racemic) |
| 12 | 22 | 11.4 | 2 |  |  |  |  | CC1=C(C(=O)OC(C)C)C(c2ccoc2)n2c(nc3ccccc32)N1 (racemic) |
